This is a sample that favours compounds with a hit; in the whole collection about 1.9% have one here.
UBC9 SUMO inh: inhibitors of in vitro SUMOylation cascade, primary screen, biochemical, HTRF, uHTS | SUMO-conjugating enzyme UBC9 (Homo sapiens), P63279 | HTRF SUMOylation assay, SAE1/SAE2 + UBC9 | inhibition, % at 35 µM | 290,000 compounds, 0.36% hits; in the data active means inhibition above about 50%, passing the limit was not always enough
Target sequence (P63279 whole entry, looked up): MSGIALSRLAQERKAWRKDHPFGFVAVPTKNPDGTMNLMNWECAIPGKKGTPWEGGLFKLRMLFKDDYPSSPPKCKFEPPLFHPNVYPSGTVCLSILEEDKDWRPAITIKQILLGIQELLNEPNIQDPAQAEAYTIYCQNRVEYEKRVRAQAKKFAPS
Scp1 inh: Scp-1 phosphatase inhibitors, primary screen, biochemical, colorimetric, uHTS | Recombinant Scp1, phosphopeptide, malachite green phosphate absorbance | inhibition, % at 20 µM | 340,000 compounds, 0.88% hits;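 active means inhibition above about 50% at 20 µM, limit read from the data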
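Material – SCP-1 phosphatase catalytic domain, residues 76-261 · Buffer or medium – Acidic Tris acetate buffer with magnesium and detergent · Also added – Phospho 17-mer peptide substrate · Compound – single 20 µM dose, 1% DMSO · Times – 45 min room-temperature reaction, 5 min colour, 30 min stabiliser · Technique – Phosphate-binding colour reagent, absorbance read at 630 nm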
DNMT1 inh: human DNMT1 methyltransferase inhibitors, primary screen, biochemical, molecular beacon, fluorescence, HinP1I cleavage, uHTS | DNA (cytosine-5)-methyltransferase 1 (Homo sapiens), P26358 | 360,000 compounds, 0.83% hits | inhibition (reported as % activation of signal), % at 10 µM; in the data active means inhibition above about 50%
STEP inh: STEP phosphatase inhibitors, primary screen, biochemical, fluorescence intensity, uHTS; 360,000 compounds, 0.25% hits; recombinant STEP, OMFP fluorogenic substrate; Tyrosine-protein phosphatase non-receptor type 5 (Homo sapiens), P54829; AID 588621, 2011; inhibition, % at 20 µM;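 active means inhibition at 20 µM, scaled per plate between control wells, above about 37%, limit read from the data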
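medium = Bis-Tris buffer pH 6.0, 2.5 mM DTT, 0.005% Tween 20 | test system = STEP (striatal-enriched tyrosine phosphatase) enzyme, cell-free | measure = normalized % inhibition | compound dosing = 20 µM, 1% DMSO | also added = 25 µM OMFP | schedule = reaction 20 min, ambient temperature | measured by = fluorescence read at 480 nm ex / 540 nm em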
SUMO1 PPI mod: modulators of SUMO1 protein-protein interactions, primary screen, biochemical, uHTS | Small ubiquitin-related modifier 1 (Homo sapiens), P63165 | 360,000 compounds, 0.33% hits | SUMO1 binding to a labelled peptide, TR-FRET, 1 h | inhibition, % at 20 µM; in the data active means inhibition above about 37%
Target sequence (P63165 whole entry, looked up): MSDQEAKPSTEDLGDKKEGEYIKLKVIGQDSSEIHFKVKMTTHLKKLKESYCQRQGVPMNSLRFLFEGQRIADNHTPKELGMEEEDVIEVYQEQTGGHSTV
LMPTP inh: LMPTP phosphatase inhibitors, primary screen, biochemical, fluorescence intensity, uHTS; Low molecular weight phosphotyrosine protein phosphatase (Homo sapiens), P24666; recombinant LMPTP-A, OMFP fluorogenic substrate; inhibition, % at 20 µM; 360,000 compounds, 0.22% hits; AID 651560, 2012;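 active means compounds that cut the enzyme signal by at least half of the control window in the single-dose screen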
Target sequence (P24666 whole entry, looked up): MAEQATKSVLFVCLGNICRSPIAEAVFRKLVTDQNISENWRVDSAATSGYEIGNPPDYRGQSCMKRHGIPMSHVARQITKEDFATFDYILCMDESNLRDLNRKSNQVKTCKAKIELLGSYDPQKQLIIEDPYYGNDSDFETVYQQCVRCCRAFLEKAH
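Assay system: LMPTP-A, protein tyrosine phosphatase of low molecular weight / Medium: pH 6.0 Bis-Tris buffer with DTT and Triton X-100 / Schedule: 50 min enzyme reaction at room temperature, protected from light / Measured by: endpoint fluorescence intensity from OMFP dephosphorylation / Read-out basis: % inhibition relative to no-enzyme and uninhibited control wells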
Large screens that a line does not name were inactive.

CC(C)NC(=O)c1sc(=S)n2c1[nH]c(=O)c1ccc(C(=O)NCCc3ccc(Cl)cc3)cc12	STEP inh 40.0
Cn1nc(CC(=O)NC2CCCCC2)c2ccccc2c1=O	none
O=C(CCNS(=O)(=O)c1ccc(Br)cc1)NCCc1ccccc1	none
Cc1c(C(=O)OCC(C)C)[nH]c2c1C(=O)CC(c1ccco1)C2 (stereo not drawn)	LMPTP inh 69
CC(/C=N/n1c(-c2ccco2)n[nH]c1=S)=C\c1ccco1	UBC9 SUMO inh 64
C=CCn1c(N)cc(=O)nc1SC(C)C(=O)Nc1ccc(C(=O)OCC)cc1 (stereo not drawn)	none
O=c1nc2c(-c3cccc(Br)c3)n[nH]n2c2ccccc12	SUMO1 PPI mod 45
Nc1nonc1-c1nc2ccccc2n1CC(=O)N/N=C/c1ccc(-c2cccc(C(=O)O)c2)o1	Scp1 inh 72
O=C1c2c(O)ccc(O)c2C(=O)c2c(NCCNCCO)ccc(NCCNCCO)c21	SUMO1 PPI mod 93.2 (no result: UBC9 SUMO inh)
Cc1cc2c(=Cc3ccc(N(C)C)cc3)c3ccccc3n2[n+]1C	none (no result: UBC9 SUMO inh)
O=C(NC(=S)Nc1ccc2oc(=O)ccc2c1)c1cc2ccccc2o1	SUMO1 PPI mod 75
N#CC(=Cc1ccc(O)cc1)C(N)=C(C#N)C#N	none (no result: UBC9 SUMO inh)
Cn1nc(C(C)(C)C)cc1N1C(=O)CCC1(C)C(=O)Nc1ccc2c(c1)OCCO2 (stereo not drawn)	none (no result: UBC9 SUMO inh, Scp1 inh)
CC1=C(C#N)C(=O)N(C2CCS(=O)(=O)C2)C(=O)/C1=C\c1ccco1 (stereo not drawn)	UBC9 SUMO inh 90 (no result: Scp1 inh, DNMT1 inh, STEP inh, SUMO1 PPI mod, LMPTP inh)
COc1ccc(CCC2(C)NC(=O)N(C(C)C(=O)N3c4ccccc4CC3C)C2=O)cc1 (stereo not drawn)	none (no result: UBC9 SUMO inh)
CCc1nn(CC(=O)NCCCc2ccccc2)c(=O)c2cc3c(OC)cccc3n12	none
Cc1ccc(OC(=O)c2ccncc2)c(C)c1	none
Cc1ccccc1N1CC(C(=O)Nc2ccc(S(=O)(=O)N3CCOCC3)cc2)CC1=O (stereo not drawn)	none
CCCCn1nc(NC(=O)COC)c2cc3ccc(C)cc3nc21	Scp1 inh 52
Nc1ccc(C(=O)Nc2nc3ccccc3s2)cc1	Scp1 inh 60
COc1ccc2nc3cc(Cl)ccc3c(Nc3cc(CN4CCCC4)c(O)c(CN4CCCC4)c3)c2n1	DNMT1 inh 64.6, LMPTP inh 50.1 (no result: Scp1 inh)
Cc1c(Br)c(O)c(Br)c(O)c1/C=N/n1c(-c2ccccc2)n[nH]c1=S	Scp1 inh 90
Cc1cccc(OCC(=O)Nc2nonc2NC(=O)COc2cccc(C)c2)c1	none (no result: UBC9 SUMO inh)
O=C(CSc1nnc(-c2ccco2)n1Cc1ccccc1)NC(=O)NCc1ccccc1	none
Cc1nn(-c2ccccc2)c2sc(C(=O)NNC(=O)COc3ccccc3)cc12	UBC9 SUMO inh 55
O=C(O)CCN1C(=O)/C(=C2\C(=O)N(Cc3ccccc3Cl)c3ccccc32)SC1=S	DNMT1 inh 88.9, STEP inh 98.5, LMPTP inh 80.4 (no result: Scp1 inh)
CCNC(=O)C1(C)CCCN(C(=O)c2ccccc2Br)C1 (stereo not drawn)	none (no result: UBC9 SUMO inh, Scp1 inh)
O=C(NN1C(=O)/C(=C/C=C/c2ccco2)SC1=S)c1ccccc1O	UBC9 SUMO inh 79.0, Scp1 inh 74.0, DNMT1 inh 91.2, SUMO1 PPI mod 76.7, LMPTP inh 61.2
COc1ccc(N2CCN(S(=O)(=O)c3ccc(C(=O)NC4CCCC4)cc3)CC2)cc1	SUMO1 PPI mod 51
CSc1ncccc1C(=O)Nc1cccc(S(=O)(=O)N2CCCCC2)c1	none (no result: UBC9 SUMO inh)
O=C(Nc1c[nH]c(=O)[nH]c1=O)c1ccc2c(c1)C(=O)N(c1cccc([N+](=O)[O-])c1)C2=O	DNMT1 inh 58
CCCCCc1nnc(NC(=O)c2cccc(S(=O)(=O)N3CCOCC3)c2)s1	none (no result: UBC9 SUMO inh)
O=C1NC(c2ccc(Br)cc2)=N/C1=C/c1ccco1	UBC9 SUMO inh 51
COc1ccccc1-c1sc2cc3c(cc2c1-c1ccc2c(c1)OCO2)OCO3	Scp1 inh 68 (no result: UBC9 SUMO inh)

Screens deposited in PubChem by Sanford-Burnham Center for Chemical Genomics.
